Source: the array DNA melting data of Ke et al. (doi:10.1101/2024.01.08.574731)

Experiments:
[1] = folding enthalpy; higher = less favourable; fluorescence melt of hairpins on a sequencing array, two-state fit; settings: sodium 0.088 M
In short: (§1)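 In 50 mM Na-HEPES pH 8.0 containing 25 mM NaCl, hairpins from the library on a sequenced MiSeq flow cell were imaged for Cy3 fluorescence at 2.5 °C steps up to 60 °C, with Cy3 and quencher oligos annealed. After normalisation to pre-quench Cy3 and to control constructs, two-state fits with bootstrapping gave melting temperature and folding enthalpy. Four replicates were combined by inverse-variance weighting, and fitted temperatures were shifted up by 9.35 °C to match UV melts.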

[2] = melting temperature; fluorescence melt of hairpins on a sequencing array, two-state fit, raised by 9.35 °C to match UV melts; settings: sodium 0.088 M
In short: as §1

Sequence | folding enthalpy [1] [kcal/mol] | Tm [2] [°C]
GCATATCGAAAGATTGC (((.(((....)))))) | -25.9 | 46.6
GCATCAACGAAAGTTTGC (((..(((....)))))) | -16.9 | 30.8
GCATCAGGAAACTAATGC ((((.((....)).)))) | -22.6 | 31.5
GCATCAGGAAACTGACGC ((.((((....)))).)) | -30 | 44.5
GCATCATCGAAAGATTGC (((..(((....)))))) | -19.8 | 30.8
GCATCCGAAAGGAAATGC ((((((....)))..))) | -25.3 | 46.1
GCATCCGAAAGGAGCTGC ((((((....)))..))) | -19.2 | 50.6
GCATCCGAAAGGAGTTGC ((((((....)))..))) | -15.4 | 37.9
GCATCCGAAAGGATCTGC ((((((....)))..))) | -17.1 | 46.5
GCATCCGGAAACGGATAC (.(((((....))))).) | -16.9 | 39.7
GCATCGCGAAAGCATTGC (((..((....))..))) | -13.1 | 37.7
GCATCGCGAAAGCCAAGC ((.(.((....)).).)) | -9.2 | 27.5
GCATCGCGAAAGCCGTGC (((..((....))..))) | -19.3 | 45.1
GCATCGCGAAAGCGTGGC ((..(((....)))..)) | -15.8 | 54.7
GCATCGCGAAAGCTACGC ((.(.((....)).).)) | -8.55 | 32.8
GCATCGGGAAACCAACGC ((.(.((....)).).)) | -17.7 | 28.3
GCATCGGGAAACCGACGC ((.((((....)))).)) | -42.1 | 50.4
GCATCGGGAAACTGATGC (((((.(....).))))) | -37.2 | 55.7
GCATCTGCGAAAGCATGC (((..(((....)))))) | -14.4 | 39.8
GCATCTGGAAACAGATGC (((((((....))))))) | -47.9 | 67.3
GCATGAGCGAAAGCTTGC (((..(((....)))))) | -14.1 | 45.6
GCATGATCGAAAGATTGC (((..(((....)))))) | -19.9 | 32.6
GCATGCCCGAAAGGGTGC (((..(((....)))))) | -14.3 | 44.4

Sequence | folding enthalpy [1] [kcal/mol] | Tm [2] [°C]
GCATGCCGAAAGGCCTGC (((.(((....))).))) | -31.6 | 55.9
GCATGCGAAAGCAATTGC ((((((....)))..))) | -19.5 | 44.1
GCATGCGAAAGCACATGC ((((((....)))..))) | -19 | 51
GCATGCGAAAGCACGTGC ((((((....)))..))) | -19.2 | 39.8
GCATGCGAAAGCACTGC ((((((....))).))) | -22.3 | 51.3
GCATGCGAAAGCACTTGC ((((((....)))..))) | -15.4 | 37.7
GCATGCGAAAGCAGATGC ((((((....)))..))) | -24.6 | 51.4
GCATGCGAAAGCAGGTGC ((((((....)))..))) | -23.2 | 51.1
GCATGCGAAAGCAGTGC ((((((....))).))) | -27 | 54.6
GCATGCGGAAACGCATAC (.(((((....))))).) | -9.77 | 44
GCATGCTCGAAAGAGTGC (((..(((....)))))) | -15.8 | 34.3
GCATGGACGAAAGTCTGC (((..(((....)))))) | -19.1 | 43
GCATGGCGAAAGCCCTGC (((.(((....))).))) | -45.3 | 53
GCATGGCGAAAGCGAAGC ((.(.((....)).).)) | -11.7 | 35.4
GCATGGCGAAAGCGTTGC (((..((....))..))) | -21.5 | 48
GCATGGCGAAAGCTAAGC ((.(.((....)).).)) | -12.6 | 38.4
GCATGGCGAAAGCTACGC ((.(.((....)).).)) | -16.4 | 35
GCATGGCGAAAGCTGTGC (((..((....))..))) | -31.6 | 59.9
GCATGGGGAAACCCACGC ((.((((....)))).)) | -23.8 | 46.7
GCATGGGGAAACCCGTGC (((.(((....))).))) | -47.5 | 58.7
GCATGTCGAAAGACCTGC (((.(((....))).))) | -37.4 | 50.6
GCATGTGGAAACACATGC (((((((....))))))) | -37.1 | 68.5
GCATGTGGAAACACGTGC (((.(((....))).))) | -45.4 | 55.6

Sequence | folding enthalpy [1] [kcal/mol] | Tm [2] [°C]
GCATTAACGAAAGTTTGC (((..(((....)))))) | -16 | 33.6
GCATTACCGAAAGGTTGC (((..(((....)))))) | -20.1 | 40
GCATTAGGAAACTAGTGC (((.(((....))).))) | -28.6 | 40.9
GCATTCCCGAAAGGGTGC (((..(((....)))))) | -20.9 | 43.5
GCATTCGAAAGAAATGC ((((((....))).))) | -30.4 | 49
GCATTCGAAAGAAGGTGC ((((((....)))..))) | -22.2 | 36.7
GCATTCGAAAGAAGTGC ((((((....))).))) | -23.2 | 40.2
GCATTCGCGAAAGCGTGC (((..(((....)))))) | -11.8 | 41.8
GCATTGCGAAAGCAGTGC (((.(((....))).))) | -48.9 | 59.8
GCATTGCGAAAGCTAAGC ((.(.((....)).).)) | -14.8 | 43.7
GCATTGCGAAAGCTACGC ((.(.((....)).).)) | -14 | 39.1
GCATTGCGAAAGCTGTGC (((..((....))..))) | -22.2 | 56
GCATTGGCGAAAGCCTGC (((..(((....)))))) | -15.1 | 44.3
GCATTGGGAAACCAACGC ((.((((....)))).)) | -29.4 | 42.2
GCATTGGGAAACCAATAC (.(((((....))))).) | -18.4 | 32.9
GCATTGGGAAACCGATGC ((((.((....)).)))) | -50.4 | 53.3
GCATTGGGAAACTAGTGC (((.(.(....).).))) | -19.5 | 29.8
GCATTGTCGAAAGACTGC (((..(((....)))))) | -22.8 | 37.2
GCATTTACGAAAGTATGC (((..(((....)))))) | -22.2 | 38
GCATTTCGAAAGAATTGC (((.(((....))).))) | -33.7 | 47.1
GCATTTGGAAACAAATAC (.(((((....))))).) | -17.9 | 29.3
GCCAAACCGAAAGGTGGC (((..(((....)))))) | -32 | 55.4
GCCAAACGAAAGTTGGGC (((.(((....))).))) | -37.2 | 61.4

Sequence | folding enthalpy [1] [kcal/mol] | Tm [2] [°C]
GCCAAAGAAATTTGGC ((((((....)))))) | -34.6 | 54
GCCAAAGGAAACCTTGGC (((((.(....).))))) | -29 | 48.1
GCCAACGAAAGTTACGGC ((((((....)))..))) | -26.1 | 41.3
GCCAACGAAAGTTAGGC ((((((....))).))) | -28.9 | 52.8
GCCAACGAAAGTTCTGGC ((((((....)))..))) | -24.9 | 38
GCCAACGAAAGTTGGGC ((((((....))).))) | -14.2 | 65.7
GCCAACGAAAGTTTTGGC ((((((....)))..))) | -23.2 | 44.6
GCCAACGGAAACACTGGC ((((..(....)..)))) | -14 | 29.1
GCCAACGGAAACATTGGC (((((.(....).))))) | -31.9 | 44.1
GCCAACTCGAAAGAGGGC (((..(((....)))))) | -20.2 | 47.3
GCCAAGGGAAACTTTGGC (((((.(....).))))) | -30.1 | 48.6
GCCAATACGAAAGTAGGC (((..(((....)))))) | -25.6 | 44.2
GCCAATCGAAAGATCGGC (((.(((....))).))) | -35.6 | 49.8
GCCAATCGAAAGATGGGC (((.(((....))).))) | -39.5 | 55.1
GCCAATGCGAAAGCAGGC (((..(((....)))))) | -21.7 | 53
GCCACATCGAAAGATGGC (((..(((....)))))) | -15.2 | 45.5
GCCACCGGAAACGATGGC ((((.((....)).)))) | -44 | 52.6
GCCACCTCGAAAGAGGGC (((..(((....)))))) | -9.58 | 44.5
GCCACGCGAAAGCATCGC ((.(.((....)).).)) | -7.48 | 24
GCCACGCGAAAGCCAGGC (((..((....))..))) | -22.7 | 50.2
GCCACGCGAAAGCCTAGC ((.(.((....)).).)) | -6.53 | 14.4
